Bioassay records (PubChem)
E-selectin induc: E-selectin induction on HUVECs; P16581; HUVEC E-selectin immunofluorescence imaging; normalized: neutral wells 0, TNF-alpha wells 100; activation, % at 7.58 µM; hit rate 0.37% among 260,000;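 active means mean E-selectin-positive cell signal at least 10% of the positive control, reached in at least 60% of replicates, without over 20% cell loss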
Target sequence (P16581 whole entry, looked up): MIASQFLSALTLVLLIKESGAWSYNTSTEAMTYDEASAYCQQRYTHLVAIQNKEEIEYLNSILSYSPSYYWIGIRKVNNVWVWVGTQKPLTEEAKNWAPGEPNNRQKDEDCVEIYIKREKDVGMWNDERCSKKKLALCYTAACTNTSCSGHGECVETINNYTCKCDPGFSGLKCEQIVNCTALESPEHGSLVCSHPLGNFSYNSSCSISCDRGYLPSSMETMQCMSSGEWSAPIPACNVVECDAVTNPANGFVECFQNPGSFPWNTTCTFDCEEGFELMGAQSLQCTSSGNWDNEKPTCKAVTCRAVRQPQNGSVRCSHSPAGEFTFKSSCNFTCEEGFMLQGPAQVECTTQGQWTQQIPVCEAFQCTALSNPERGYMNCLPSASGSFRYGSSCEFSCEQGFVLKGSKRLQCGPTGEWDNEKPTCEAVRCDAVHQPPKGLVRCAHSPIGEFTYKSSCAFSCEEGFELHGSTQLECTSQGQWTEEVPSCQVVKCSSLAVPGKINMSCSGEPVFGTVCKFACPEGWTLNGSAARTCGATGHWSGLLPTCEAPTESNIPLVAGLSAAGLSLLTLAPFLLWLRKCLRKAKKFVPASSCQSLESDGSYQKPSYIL
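material = human umbilical vein endothelial cells (HUVEC), E-selectin induction | quantity = 3,000 cells/well | medium = EGM-2 growth medium on 0.1% gelatin-coated wells | technique = immunofluorescence imaging | read-out basis = % PE-positive cells | control set = TNF-alpha positive control, DMSO neutral control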
DENV2 CPE rescue: protects cells from dengue virus 2 cytopathic effect; DENV2-infected cells, cytopathic effect rescue, plate reader; CPE inhibition, % at 9.99 µM; hit rate 1.7% among 350,000; AID 651640; in the data active means CPE inhibition above about 20%, passing the limit was not always enough; tested in BHK-21 cells;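 further: 0% = median of neutral control wells and 100% = median of positive control wells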
miR-122 sensor: inhibitors of miR-122 in Huh7 cells | Huh7 miR-122 Renilla luciferase sensor, 48 h; neutral wells = 0, positive control = 100 | activation (reporter increase), % at 12.5 µM | hit rate 0.3% among 340,000 | AID 602342;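 active means mean replicate activation score at least 90 and every replicate individually at or above 90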;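 further: higher luciferase means less miR-122 activity so hits act as miR-122 inhibitors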
ERAP1 inh: ERAP1 (human) enzyme inhibition | Q9NZ08 | AID 652197 | hit rate 0.15% among 340,000 | inhibition, % at 10.7 µM | recombinant ERAP1, Leu-AMC fluorescence, 60 min;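 active means mean replicate inhibition of at least 30%, or all replicates individually reaching that 30% level; inactive means mean below 30% and not every replicate reaching it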;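 further: 0% = neutral control wells and 100% = L-leucinethiol positive control wells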
GSIS activator: primary screen for activators of insulin secretion dependent on glucose, INS-1E cells, GLuc reporter luminescence | INS-1E GLuc reporter insulin secretion, 2-3 h | activation, % at 16.6 µM | hit rate 0.61% among 370,000;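 active means lowest replicate activation of at least 40%, so every replicate reaches that level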;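 further: 0% = median of neutral control wells and 100% = median of IBMX positive control wells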
CFTR F508del cor: correctors of CFTR F508del function in bronchial epithelial cells. CFBE cells, YFP halide quenching; stimulated with forskolin plus potentiator P3; % fluorescence drop versus neutral controls. activity (quench increase), % at 7.58 µM. hit rate 0.36% among 350,000. AID 720511;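 active means mean added fluorescence quench of at least 8% versus neutral control, with both replicates also reaching 8%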;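 further: cells transiently co-express mutant CFTR-F508del with the halide-sensitive YFP; corrector assay measuring rescue of mutant channel to the surface after 24 h compound exposure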
Starred values were filed as active, the others as inactive; ? = inconclusive; . = not tested or not shown; [ ] = another dose, or the depositor's remark. Rows were chosen to be rich in hits. Some 2.6% of all compounds tested hit in one or more screens of this group.

SMILES	E-selectin induc	DENV2 CPE rescue	miR-122 sensor	ERAP1 inh	GSIS activator	CFTR F508del cor
COc1cc(S(=O)(=O)N2CCOCC2)ccc1NC(=O)CSc1n[nH]c(=O)[nH]c1=O	.	6	144*	-1	27	1
CC(C)c1cn(CC[C@@H]2CC[C@H](NC(=O)C3CCOCC3)[C@H](CO)O2)nn1	3	31*	.	1	11	1
NC(=O)C1(C(N)=O)OC1c1ccccc1 (stereo not drawn)	0	1	.	.	13	1
O=C(N[C@@H]1CC[C@H](CC(=O)N2CCC(Cc3ccccc3)CC2)O[C@H]1CO)c1cnccn1	-1	-1	.	3	17	-1
Cn1nc(C(=O)NNC(=O)CCOc2ccc(C(C)(C)C)cc2)c2ccccc2c1=O	-1	-5	60	4	-49	10*
O=C(N[C@H]1C=C[C@H](CC(=O)N2CCOCC2)O[C@@H]1CO)c1ccc2c(c1)OCO2	1	?	.	-2	1	1
COCCNC(=O)COc1coc(CN2CCN(Cc3ccccc3)CC2)cc1=O	1	-2	-5	-2	16	-2
CCN1C/C(=C\c2cccc([N+](=O)[O-])c2)C(=O)/C(=C/c2cccc([N+](=O)[O-])c2)C1	.	33*	-6	-3	18	1
C=CCOc1ccc(-c2nc3c(c(=O)[nH]c(=O)n3CCCC)n2C)cc1Br	.	0	.	-1	51*	6
COc1ccc(/C=C(\C#N)C(=O)NCc2cccnc2)cc1OC	0	5	3	63*	8	2
CC(/C=N/N1CCN(c2ccccn2)CC1)=C\c1ccccc1	.	23*	-7	1	-4	.
C[C@H](O)C#Cc1ccc2c(c1)O[C@H](CN(C)C(=O)CN(C)C)[C@@H](C)CN([C@H](C)CO)S2(=O)=O	0	24*	-5[16.7 µM]	0	11	0
CCC(=O)N1CCCCN2[C@H](CO)[C@H](c3ccc(/C=C/c4ccccc4)cc3)[C@@H]2C1	0	-1	-3[16.7 µM]	1	-13	-3
COc1cc(OC)cc(C(=O)NC(=S)Nc2ccc3oc(=O)ccc3c2)c1	.	-1	-4	0	1	9.6*
CO[C@@H]1CN(C)C(=O)c2cc(NS(=O)(=O)c3cn(C)cn3)ccc2OC[C@@H](C)N(CC2CC2)C[C@H]1C	0	-4	.	0	14	0
O=C(Nc1cccc(F)c1)N1CCCCN2[C@H](C1)[C@H](c1ccc(C#Cc3ccccc3)cc1)[C@@H]2CO	0	.	6[16.7 µM]	.	10	5
Cc1ccc(-c2ccc3c(c2)O[C@H](CN(C)Cc2ccc(F)cc2)[C@@H](C)CN([C@H](C)CO)S3(=O)=O)cc1	0	-5	98*[16.7 µM]	0	-10	-1
O=c1c2cc(F)ccc2sn1-c1ccccc1Cl	0	-3	1	61*	202*	-2
COc1ccc(C#Cc2ccc([C@@H]3[C@@H](CO)N4C(=O)CN(C(=O)c5ccncc5)C[C@@H]34)cc2)cc1	0	38*	.	1	-7	1
Cc1ccc(S(=O)(=O)NCc2ccccn2)c(C)c1	.	-1	8	-3	19	-2
COc1ccc(Cl)cc1N1C(=O)CC(N2CCN(S(=O)(=O)c3ccccc3F)CC2)C1=O (stereo not drawn)	0	37*	-2	0	3	-1
COCC(=O)Nc1ccc2c(c1)[C@@H]1C[C@H](CC(=O)N(C)C)O[C@@H](CO)[C@@H]1O2	0	30*	0[16.7 µM]	-3	7	1
C[C@@H]1CN([C@H](C)CO)C(=O)c2ccccc2-c2ccccc2CO[C@H]1CN(C)S(=O)(=O)c1ccc(C(F)(F)F)cc1	3	-11	.	3	15	3
Nc1sc(-c2ccccc2)cc1C(=O)NCCN1CCOCC1	0	26*	.	-2	-18	2
